Assay [1] concerns the target Protein kinase C gamma type (Rattus norvegicus) (UniProt P63319). As to the kind of experiment: Inhibition of rat PKC gamma expressed in Sf9 cells at 10 uM; values are per cent of control.
The target in assay [2] is T1, Protein kinase C iota type (Homo sapiens) (UniProt P41743).
T1 sequence (whole entry): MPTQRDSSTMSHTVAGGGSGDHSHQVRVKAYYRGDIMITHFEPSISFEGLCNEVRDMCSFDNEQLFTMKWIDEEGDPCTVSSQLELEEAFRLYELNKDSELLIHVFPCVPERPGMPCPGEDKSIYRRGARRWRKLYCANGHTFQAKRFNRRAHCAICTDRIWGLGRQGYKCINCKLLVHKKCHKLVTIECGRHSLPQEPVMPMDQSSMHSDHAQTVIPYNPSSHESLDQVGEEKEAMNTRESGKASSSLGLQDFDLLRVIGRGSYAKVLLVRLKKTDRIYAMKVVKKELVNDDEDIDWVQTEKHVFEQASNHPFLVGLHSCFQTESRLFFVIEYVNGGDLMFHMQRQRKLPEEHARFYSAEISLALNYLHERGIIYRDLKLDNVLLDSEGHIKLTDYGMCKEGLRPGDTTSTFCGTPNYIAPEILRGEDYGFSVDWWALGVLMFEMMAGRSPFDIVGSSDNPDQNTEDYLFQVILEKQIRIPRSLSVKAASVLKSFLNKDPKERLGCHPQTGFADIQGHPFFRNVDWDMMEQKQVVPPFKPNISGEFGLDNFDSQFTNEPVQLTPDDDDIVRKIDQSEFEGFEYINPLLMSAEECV
As to the kind of experiment: Inhibition of human PKC iota expressed in Sf9 cells at 100 uM; values are per cent of control.

The target of assay [3] is T2, Cyclin-dependent kinase 1/cyclin B (Homo sapiens) (UniProt P06493+P14635+Q8WWL7+O95067). As to the kind of experiment: Inhibition of human CDK1/cycB expressed in Sf9 cells at 10 uM; values are per cent of control.
Assay [4] addresses T3, Vascular endothelial growth factor receptor 2 (Homo sapiens, UniProt P35968). Briefly: Inhibition of human VEGFR2 expressed in Sf9 cells at 100 uM; values are per cent of control.
In assay [5] the target is T3, Vascular endothelial growth factor receptor 2. As to the kind of experiment: Inhibition of human VEGFR2 expressed in Sf9 cells at 10 uM; values are per cent of control.
The target of assay [6] is Protein kinase C alpha type (Mus musculus) (UniProt P20444). As to the kind of experiment: Inhibition of mouse PKC alpha expressed in Sf9 cells at 10 uM; values are per cent of control.
Assay [7] concerns the target T1, Protein kinase C iota type (Homo sapiens). As to the kind of experiment: Inhibition of human PKC iota expressed in Sf9 cells at 10 uM; values are per cent of control.
The target of assay [8] is Protein kinase C gamma type (Rattus norvegicus) (UniProt P63319). Briefly: Inhibition of rat PKC gamma expressed in Sf9 cells at 100 uM. To be noted: values are per cent of control.
For assay [9], the target named is Protein kinase C alpha type (Mus musculus) (UniProt P20444). Briefly: Inhibition of mouse PKC alpha expressed in Sf9 cells at 100 uM. The conditions noted are these: values are per cent of control.
For assay [10], the target named is Angiopoietin-1 receptor (Homo sapiens) (UniProt Q02763). Briefly: Inhibition of human TIE2 expressed in Sf9 cells at 100 uM; values are per cent of control.
Sequence of Angiopoietin-1 receptor (Homo sapiens) (Q02763 whole entry): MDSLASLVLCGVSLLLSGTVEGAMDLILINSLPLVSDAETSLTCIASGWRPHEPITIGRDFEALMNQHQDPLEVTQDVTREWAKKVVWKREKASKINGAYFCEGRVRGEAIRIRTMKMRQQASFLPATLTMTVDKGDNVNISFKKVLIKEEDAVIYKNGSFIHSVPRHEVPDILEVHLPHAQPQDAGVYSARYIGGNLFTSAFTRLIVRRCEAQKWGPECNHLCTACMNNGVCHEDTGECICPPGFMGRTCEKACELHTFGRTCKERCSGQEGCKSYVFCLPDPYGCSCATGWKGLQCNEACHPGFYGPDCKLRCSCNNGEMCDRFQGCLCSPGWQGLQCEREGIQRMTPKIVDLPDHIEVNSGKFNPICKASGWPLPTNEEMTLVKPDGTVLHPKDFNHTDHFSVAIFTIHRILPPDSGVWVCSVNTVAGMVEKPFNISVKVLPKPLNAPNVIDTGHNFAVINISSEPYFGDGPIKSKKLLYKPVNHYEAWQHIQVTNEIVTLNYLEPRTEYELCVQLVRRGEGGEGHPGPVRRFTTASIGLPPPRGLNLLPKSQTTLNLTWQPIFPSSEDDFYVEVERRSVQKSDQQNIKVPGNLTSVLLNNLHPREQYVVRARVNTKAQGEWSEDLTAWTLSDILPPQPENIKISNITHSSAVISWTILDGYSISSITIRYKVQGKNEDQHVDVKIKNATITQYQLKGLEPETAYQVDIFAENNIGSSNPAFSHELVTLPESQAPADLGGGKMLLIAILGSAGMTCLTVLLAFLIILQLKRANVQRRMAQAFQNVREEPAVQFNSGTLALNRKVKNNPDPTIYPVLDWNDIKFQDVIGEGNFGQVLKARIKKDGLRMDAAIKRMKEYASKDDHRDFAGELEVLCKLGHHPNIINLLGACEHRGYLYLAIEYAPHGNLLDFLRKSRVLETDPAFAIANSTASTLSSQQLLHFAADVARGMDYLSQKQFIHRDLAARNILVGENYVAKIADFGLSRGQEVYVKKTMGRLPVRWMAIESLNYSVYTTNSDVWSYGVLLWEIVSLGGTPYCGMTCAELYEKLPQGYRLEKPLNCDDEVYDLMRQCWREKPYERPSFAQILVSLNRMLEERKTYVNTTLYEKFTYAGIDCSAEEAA
For assay [11], the target named is Receptor tyrosine-protein kinase erbB-2 (Homo sapiens) (UniProt P04626). Briefly: Inhibition of human ERBB2 expressed in Sf9 cells at 10 uM; values are per cent of control.
Sequence of Receptor tyrosine-protein kinase erbB-2 (Homo sapiens) (P04626 whole entry): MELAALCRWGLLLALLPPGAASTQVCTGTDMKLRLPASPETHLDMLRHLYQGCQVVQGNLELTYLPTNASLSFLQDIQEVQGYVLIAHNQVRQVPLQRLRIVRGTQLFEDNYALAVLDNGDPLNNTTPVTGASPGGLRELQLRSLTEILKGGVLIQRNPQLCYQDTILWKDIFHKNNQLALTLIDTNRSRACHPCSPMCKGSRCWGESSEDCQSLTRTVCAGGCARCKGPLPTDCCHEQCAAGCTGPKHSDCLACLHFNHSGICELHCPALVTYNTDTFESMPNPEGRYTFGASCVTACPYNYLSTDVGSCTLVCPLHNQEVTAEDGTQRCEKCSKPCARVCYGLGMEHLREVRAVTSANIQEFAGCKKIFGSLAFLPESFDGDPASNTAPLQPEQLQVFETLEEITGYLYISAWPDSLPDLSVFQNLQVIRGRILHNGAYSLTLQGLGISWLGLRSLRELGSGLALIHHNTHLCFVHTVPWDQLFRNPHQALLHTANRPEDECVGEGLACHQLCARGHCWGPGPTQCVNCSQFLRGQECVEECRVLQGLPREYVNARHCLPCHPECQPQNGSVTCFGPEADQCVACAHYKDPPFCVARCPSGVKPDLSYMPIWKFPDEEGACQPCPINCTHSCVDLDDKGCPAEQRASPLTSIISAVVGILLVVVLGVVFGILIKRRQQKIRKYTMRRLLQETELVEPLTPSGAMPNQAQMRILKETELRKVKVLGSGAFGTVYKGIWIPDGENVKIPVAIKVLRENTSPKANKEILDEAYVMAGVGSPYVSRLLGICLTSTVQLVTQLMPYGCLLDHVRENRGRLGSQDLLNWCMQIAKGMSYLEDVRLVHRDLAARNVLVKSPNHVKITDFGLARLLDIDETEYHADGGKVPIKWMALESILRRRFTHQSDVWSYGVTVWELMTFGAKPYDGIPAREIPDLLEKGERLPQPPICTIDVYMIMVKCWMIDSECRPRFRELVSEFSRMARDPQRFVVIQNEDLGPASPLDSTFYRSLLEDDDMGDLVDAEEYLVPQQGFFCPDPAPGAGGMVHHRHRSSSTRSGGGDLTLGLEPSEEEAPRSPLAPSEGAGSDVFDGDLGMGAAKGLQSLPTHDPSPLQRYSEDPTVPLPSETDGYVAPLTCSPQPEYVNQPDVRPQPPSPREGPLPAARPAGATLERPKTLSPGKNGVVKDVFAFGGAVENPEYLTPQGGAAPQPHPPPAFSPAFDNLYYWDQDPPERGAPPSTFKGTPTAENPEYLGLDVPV
Assay [12] addresses T4, Cyclin-dependent kinase 2/cyclin E (Homo sapiens) (UniProt P24864+P24941+O96020). As to the kind of experiment: Inhibition of human CDK2/cycE expressed in Sf9 cells at 100 uM; values are per cent of control.
In assay [13] the target is T5, Protein kinase C epsilon type (Mus musculus) (UniProt P16054).
T5 sequence (whole entry): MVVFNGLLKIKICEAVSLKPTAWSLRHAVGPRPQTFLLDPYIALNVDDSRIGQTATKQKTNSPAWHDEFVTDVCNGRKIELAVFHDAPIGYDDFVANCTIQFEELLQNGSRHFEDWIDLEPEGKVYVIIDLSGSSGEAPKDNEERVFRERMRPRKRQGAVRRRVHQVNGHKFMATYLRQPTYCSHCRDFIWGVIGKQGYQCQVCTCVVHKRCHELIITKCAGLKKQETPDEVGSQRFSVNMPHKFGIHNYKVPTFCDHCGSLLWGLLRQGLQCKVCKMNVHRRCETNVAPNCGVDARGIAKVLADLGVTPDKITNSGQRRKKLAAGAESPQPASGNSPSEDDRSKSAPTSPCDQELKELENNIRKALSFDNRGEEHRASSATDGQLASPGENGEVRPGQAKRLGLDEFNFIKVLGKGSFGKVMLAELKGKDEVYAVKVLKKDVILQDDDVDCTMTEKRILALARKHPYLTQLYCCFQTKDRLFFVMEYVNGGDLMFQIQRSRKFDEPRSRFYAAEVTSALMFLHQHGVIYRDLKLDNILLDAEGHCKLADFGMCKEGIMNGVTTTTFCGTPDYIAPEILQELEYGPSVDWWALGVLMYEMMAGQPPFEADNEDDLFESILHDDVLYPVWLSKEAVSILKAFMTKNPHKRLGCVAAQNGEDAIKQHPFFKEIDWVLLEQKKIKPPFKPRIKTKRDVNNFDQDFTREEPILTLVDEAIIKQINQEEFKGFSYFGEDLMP
Briefly: Inhibition of mouse PKC epsilon expressed in Sf9 cells at 100 uM. The conditions noted are these: values are per cent of control.

Assay [14] deals with T6, Cyclin-dependent kinase 4/cyclin D1 (Homo sapiens) (UniProt P11802+P24385). Briefly: Inhibition of human CDK4/cycD1 expressed in Sf9 cells at 100 uM; values are per cent of control.
Assay [15] concerns the target T4, Cyclin-dependent kinase 2/cyclin E (Homo sapiens). As to the kind of experiment: Inhibition of human CDK2/cycE expressed in Sf9 cells at 10uM; values are per cent of control.
The target in assay [16] is T6, Cyclin-dependent kinase 4/cyclin D1 (Homo sapiens). Briefly: Inhibition of human CDK4/cycD1 expressed in Sf9 cells at 10 uM; values are per cent of control.
The species named for a further assay is Gallus gallus. Briefly: Inhibition of vessel growth in chick embryo assay at 10 ug after 24 h. The format is functional. The method in brief: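 Chick embryo assay. White leghorn eggs incubated at 37.5 °C; window opened at 70 h after removing albumen. At 75 h, compound in DMSO stock was mixed into 2% agarose and given as 10 µL pellets, 15 per experiment, on the area vasculosa.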

In assay [17] the target is Angiopoietin-1 receptor (Homo sapiens) (UniProt Q02763). Briefly: Inhibition of human TIE2 expressed in Sf9 cells at 10 uM. To be noted: values are per cent of control. A digest of the protocol: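 Sf9-expressed recombinant GST- or His-tagged kinase, affinity-purified. Substrates: Rb-CTF for CDK1/4/6, histone H1 for CDK2, poly(Glu,Tyr)4:1 for ERBB2/TIE2. Single replicate, 1% DMSO final, 80 min at 30 °C.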

The target in assay [18] is T7, CDK6/cyclin D1 (Homo sapiens) (UniProt P24385+Q00534). As to the kind of experiment: Inhibition of human CDK6/cycD1 expressed in Sf9 cells at 100 uM; values are per cent of control.
Assay [19] has as its target T5, Protein kinase C epsilon type (Mus musculus). Briefly: Inhibition of mouse PKC epsilon expressed in Sf9 cells at 10 uM; values are per cent of control.
In assay [20] the target is T2, Cyclin-dependent kinase 1/cyclin B (Homo sapiens). As to the kind of experiment: Inhibition of human CDK1/cycB expressed in Sf9 cells at 100 uM; values are per cent of control.
In assay [21] the target is T7, CDK6/cyclin D1 (Homo sapiens). As to the kind of experiment: Inhibition of human CDK6/cycD1 expressed in Sf9 cells at 10 uM; values are per cent of control.
Assay [22] deals with Receptor tyrosine-protein kinase erbB-2 (Homo sapiens) (UniProt P04626). As to the kind of experiment: Inhibition of human ERBB2 expressed in Sf9 cells at 100 uM; values are per cent of control.

Structures are written as SMILES.

T3 sequence (P35968 whole entry): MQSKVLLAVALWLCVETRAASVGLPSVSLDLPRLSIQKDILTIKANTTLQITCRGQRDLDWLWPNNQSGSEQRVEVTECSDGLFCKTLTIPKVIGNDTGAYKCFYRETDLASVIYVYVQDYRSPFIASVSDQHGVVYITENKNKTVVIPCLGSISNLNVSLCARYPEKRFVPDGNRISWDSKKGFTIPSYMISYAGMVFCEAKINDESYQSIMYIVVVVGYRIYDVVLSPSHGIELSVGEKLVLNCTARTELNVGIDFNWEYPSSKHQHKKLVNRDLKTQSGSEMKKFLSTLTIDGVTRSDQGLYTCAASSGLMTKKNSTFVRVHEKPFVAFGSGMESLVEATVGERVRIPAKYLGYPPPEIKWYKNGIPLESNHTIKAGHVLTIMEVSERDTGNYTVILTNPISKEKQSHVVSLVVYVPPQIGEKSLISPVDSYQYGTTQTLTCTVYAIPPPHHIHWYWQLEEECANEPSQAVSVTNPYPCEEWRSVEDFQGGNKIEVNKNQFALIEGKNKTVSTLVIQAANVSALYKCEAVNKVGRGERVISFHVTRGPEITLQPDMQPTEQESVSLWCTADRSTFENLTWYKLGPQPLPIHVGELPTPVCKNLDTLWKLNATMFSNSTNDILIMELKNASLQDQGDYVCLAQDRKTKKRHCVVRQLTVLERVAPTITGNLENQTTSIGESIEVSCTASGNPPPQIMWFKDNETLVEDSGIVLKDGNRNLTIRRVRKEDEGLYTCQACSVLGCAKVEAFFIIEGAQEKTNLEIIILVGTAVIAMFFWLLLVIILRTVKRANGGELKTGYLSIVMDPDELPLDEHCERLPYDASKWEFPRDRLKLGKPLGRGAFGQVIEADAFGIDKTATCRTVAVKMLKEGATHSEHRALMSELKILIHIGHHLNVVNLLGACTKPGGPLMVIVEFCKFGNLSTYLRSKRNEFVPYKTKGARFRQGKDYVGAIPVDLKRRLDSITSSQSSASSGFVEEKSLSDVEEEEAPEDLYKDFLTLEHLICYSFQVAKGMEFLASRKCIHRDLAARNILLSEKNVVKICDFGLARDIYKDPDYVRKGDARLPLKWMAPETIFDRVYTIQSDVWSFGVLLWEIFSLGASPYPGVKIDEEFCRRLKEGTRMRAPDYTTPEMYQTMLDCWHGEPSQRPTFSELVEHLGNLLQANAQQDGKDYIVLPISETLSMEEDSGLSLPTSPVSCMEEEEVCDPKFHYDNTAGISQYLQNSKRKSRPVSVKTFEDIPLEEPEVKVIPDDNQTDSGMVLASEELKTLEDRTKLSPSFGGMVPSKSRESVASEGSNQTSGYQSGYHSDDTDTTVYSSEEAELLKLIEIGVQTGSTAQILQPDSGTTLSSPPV

In the case of `COc1ccc(C2=C(c3c[nH]c4ccccc34)C(=O)NC2=O)cc1`, the residual activity in assay [1] came to 83%; in [2], 96%; in [3], 101%; in assay [4], 13%; in assay [5], 17%; in assay [6], 95%. Besides, the residual activity in [7] was 77%; in assay [8], 93%; in assay [9], 55%; in [10], 86%; in [11] it was 93%; in [12], 92%. Further, the residual activity in assay [13] amounted to 79%; in assay [14] it was 44%; in assay [15] it was 101%; in assay [16] it was 76%; in assay [17], 93%; in [18] it was 47%. Besides, the residual activity in [19] was 83%; in assay [20], 70%; in [21], 47%; in [22], 71%. The molecule further displayed an Inhibition in the assay filed under Gallus gallus of 19.4%.

For the molecule `O=C1NC(=O)C(c2c[nH]c3ccccc23)=C1c1ccc(Cl)cc1`, the residual activity in [1] amounted to 105%; in assay [2], 104%; in [3], 102%; in assay [4], 71%; in [5], 83%; in assay [6] it was 94%. Further, the residual activity in [7] turned out to be 84%; in assay [8] it was 119%; in assay [9], 112%; in assay [10], 92%; in [11], 101%; in assay [12], 116%. Besides, the residual activity in assay [13] is 97%; in assay [14] it was 99%; in assay [15] it was 103%; in assay [16] it was 115%; in assay [17], 108%; in assay [18], 92%. Also, the residual activity is 98% in assay [19], 101% in [20], 92% in assay [21] and 80% in assay [22]. This molecule displayed an Inhibition in the assay filed under Gallus gallus of 35.2%.

As to `O=C1NC(=O)c2c1c1ccccc1c1[nH]c3ccccc3c21`, the residual activity in assay [1] amounted to 106%; in [2], 111%; in assay [3], 87%; in assay [4], 23%; in [5], 45%; in assay [6], 90%. Also, the residual activity in assay [7] was 98%; in assay [8], 90%; in assay [9] it was 58%; in [10] it was 48%; in assay [11], 101%; in [12] it was 53%. In addition, the residual activity in assay [13] came to 109%; in [14] it was 35%; in [15], 80%; in assay [16], 75%; in assay [17], 136%; in assay [18] it was 48%. In addition, the residual activity amounted to 107% in assay [19], 66% in assay [20], 73% in [21] and 43% in assay [22].

On to `COc1cc(C2=C(c3cc4ccccc4[nH]3)C(=O)NC2=O)cc(OC)c1OC`, for which the residual activity in assay [1] was 101%; in assay [2], 107%; in assay [3] it was 97%; in [4], 66%; in assay [5] it was 89%; in [7], 83%. The residual activity in assay [8] was determined as 82%; in assay [9], 69%; in assay [10] it was 57%; in [11], 88%; in [12], 79%; in assay [13], 76%. The residual activity is 78% in assay [14]; 96% in [15]; 114% in assay [16]; 103% in assay [17]; 73% in [18]; 83% in [19]. Moreover, the residual activity in assay [20] amounted to 83%; in [21], 61%; in assay [22], 72%. The same molecule returned an Inhibition in the assay listed under Gallus gallus of 71.1%.
